The values that follow come from article PMC9320808 (Chemmedchem, 2022).

Like-named read-outs stand apart in the source and are kept apart here.

The target of one test is PD‐1/PD−L1 (Homo sapiens, UniProt Q9NZQ7). Briefly: Homogenous time-resolved fluorescence. It counts as binding. Conditions: read-out: Measured IC50; HTRF PD-1/PD-L1 assay; mean±SD, n=2–3 in triplicate. In outline:
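Competitive TR-FRET (HTRF) kit assay: PD-L1-6His-tag and PD-1-Ig, detected by anti-human IgG-Eu³⁺ cryptate and anti-6HIS-XL665 antibody. Test compounds plated per the kit instructions. Signal read on a multimode plate reader, and IC50 derived from the inhibition of PD-1/PD-L1 binding.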
Background: Time-resolved FRET reads energy transfer from a long-lived donor to a nearby acceptor.

In another test the test system is PD−L1. Conditions: cited from earlier work.

Chain of PD‐1/PD−L1 (Q9NZQ7 19-238 limits assumed): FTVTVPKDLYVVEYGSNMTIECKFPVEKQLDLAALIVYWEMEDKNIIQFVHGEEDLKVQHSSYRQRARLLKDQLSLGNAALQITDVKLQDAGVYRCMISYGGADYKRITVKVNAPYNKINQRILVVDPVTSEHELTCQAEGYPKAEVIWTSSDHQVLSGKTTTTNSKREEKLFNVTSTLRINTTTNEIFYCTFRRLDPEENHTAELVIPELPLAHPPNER

As to “Atezolizumab: therapeutic antibody targeting PD−L1”, the half-maximal inhibitory concentration (IC50) with PD‐1/PD−L1 is 2.25 ± 0.36 nM; in the test on PD−L1 (read-out: Reported IC50, literature value), 3.83 nM.

For “Cyclo(AcPhe−^mPhe−^mNle−^mGly−Asp−Val−^mPhe−Tyr−^mGly−Trp−Tyr−Leu−Cys)‐Gly−NH2 [BMS71]”, in the test on PD−L1 (read-out: reported IC50, reported value for BMS71), the IC50 is 7 nM.

In general, IC50 refers to the concentration that gives 50% inhibition.
